Data as given in the EternaBench riboswitch data.

System: MS2 coat protein
Test: apparent Kd, MS2 coat protein; higher = weaker binding; RNA-MaP array
Procedure, shortened: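 With or without input ligand, designed RNAs transcribed on an Illumina sequencing chip from sequenced DNA templates were incubated at room temperature with fluorescently labeled MS2 coat protein at 1.5 nM to 3 μM. The buffer was Tris-HCl pH 7.5 with KCl, MgCl2, BSA, DTT, tRNA and Tween20, and incubation ran 0.8–1.5 h at the lowest and 10–20 min at the highest concentrations. Apparent Kd is reported as the median of fits to binding curves from individual clusters. Designs measured on fewer than 10 clusters are not included.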

[1] = designed as: OFF switch for flavin mononucleotide, no ligand
[2] = designed as: ON switch for flavin mononucleotide, no ligand
[3] = ligand present: flavin mononucleotide, designed as: ON switch for flavin mononucleotide
[4] = ligand present: flavin mononucleotide, designed as: OFF switch for flavin mononucleotide
[5] = designed as: OFF switch for tryptophan, no ligand
[6] = ligand present: tryptophan, designed as: OFF switch for tryptophan

| Sequence | apparent Kd [1] | apparent Kd [2] | apparent Kd [3] | apparent Kd [4] | further results |
| --- | --- | --- | --- | --- | --- |
| CACAUGUAAGGAUAUAGUGAACUAAAGCAACUAGAUGUAAACUAGAAGGUACAUGAGGAUCACCCAUGUAAAGG | 0.0173 µM | – | – | – | – |
| CACUGACAUGAGGAUCACCCAUGUCUCCUGCUUGUAGGAUAUAGGUGGUCGCUGGACAGUCUAGAAGGACAUGUAA | – | 0.0547 µM | 0.0495 µM | – | – |
| CAGGCAUGUAUAGGAUAUUGGGCUGGACGCGUUGUCGGUCGUUCCAACAUGAGGAUCACCCAUGUCAAGAAGGAUAUGCAUUCG | – | 0.0388 µM | 0.0273 µM | – | – |
| CAUUAUCGCGUUAGGAUAUGAACAAGAAAUCGGCUACAGAAGGAACAUGAGGAUCACCCAUGUAUGAUCAAGAC | 0.0131 µM | – | – | 0.0106 µM | – |
| CCACAGACAUGAGGAUCACCCAUGUAGUUGGGCGUGUCAUCUCAGGAUAUGGCAACGCUUAUGAGCCAGAAGGGAGAAGGUUAU | 0.0134 µM | – | – | 0.0128 µM | – |
| CCACAGUAUAAAGGAUAUGCGGCCACGGCAACAGCAGAAGGUUAUGCCACUGUACAUGAGGAUCACCCAUGUCCAACUUUCCCU | – | 0.0238 µM | 0.0119 µM | – | – |
| CCACCCGACAUGAGGAUCACCCAUGUAGAUGAUCCUGUACCAUAGGAUAUAGGCGUAAGAGAGAUCUAGAAGGAUGUACAACCC | 0.108 µM | – | – | 0.0735 µM | – |
| CCAGAAGCAGGAUAUACAUGAGGAUCACCCAUGUUAAACAAUAUGACGAGCAUAGUCAGUAGAAGGGCAACUCA | 0.0188 µM | – | – | 0.0161 µM | – |
| CCAGCGAGUUAGACCUUACAUGAGGAUCACCCAUGUUGGCGUAGAAGGACGCUCAUAAGCACUGCGUAGGAUAUACUCACCAAU | 0.00799 µM | – | – | 0.0104 µM | – |
| CCCACAAGCACGGCCGCCACUAUAUUAAUUACUGUCCUAGAACAUGAGGAUCACCCAUGUUAAUGUAGGACCGGGUGCGGGCCCG | – | – | – | – | apparent Kd [5]: 0.00957 µM; apparent Kd [6]: 0.0128 µM |
| CCCAUUGAGGAGGAUAUACUAUUGGAGACUCUCGUAGAAGGCCUGACAUGAGGAUCACCCAUGUACGUGAUAUC | 0.121 µM | – | – | 0.0767 µM | – |
| CCGAGCACAGGAUAUACAUGAGGAUCACCCAUGUAUACGAAUACGACACAUCCUGCGUGUAGAAGGGUGGCAAA | 0.00647 µM | – | – | 0.00622 µM | – |
| CCGCACAUGAGGAUCACCCAUGUUCCCAGUCAACUAGGAGCCAAGGAUAUCGUUCGCGAGUGCACCGAGAAGGUGGCCCAUGAA | – | 0.193 µM | 0.0726 µM | – | – |
| CCGGGCAGUUUAGGAUAUACACGUGAUUCAUGCGUAGAAGGAAAUCACAGAAUAGUUUCCUGGACAUGAGGAUCACCCAUGUAG | – | 0.252 µM | 0.147 µM | – | – |
| CCGGGCGCUUAACAGGAUAUAGCAGUACAUACAUGAGGAUCACCCAUGUCUAUCUUGUAAUAAAGCUAGAAGGGUUCAUCCGAGGU | – | 0.014 µM | 0.00984 µM | – | – |
| CCUAGACAUGAGGAUCACCCAUGUUAUUGUCUUCAAGGAUAUCGAUGUCUCUCAUAGGCACGAGAAGGUGACUCCU | – | 0.0852 µM | 0.0671 µM | – | – |
| CCUUUUAUUAAUGAUACCAGCGUAUUAAGCAUCACCUUGGACAUGAGGAUCACCCAUGUACGCCCUUGGCAGCAUACCACUGGGU | – | – | – | – | apparent Kd (designed as: OFF switch for theophylline, no ligand): 0.0425 µM; apparent Kd (ligand present: theophylline, designed as: OFF switch for theophylline): 0.0534 µM |
| CGACAUUAAACAUGAGGAUCACCCAUGUGACCCUAUUGUCCAAAGGAUAUCUUAUGAAUAGAGAAAGAGAAGGUUGUAUUCCCA | 0.241 µM | – | – | 0.196 µM | – |
| CGCAGGGCCCAGAAGGGCAUAAUGUUAGACUACAUGAGGAUCACCCAUGUGCCACGAGAGGUUGUGCAGGAUAUGGAUCUAUUG | – | 0.0567 µM | 0.0239 µM | – | – |
| CGCGACUUCAGAGGAUAUGUGCGUGUCACAUGAGGAUCACCCAUGUAAGGUUACCUACGACCGGGACAGAAGGCUGACCCAAAA | – | 0.061 µM | 0.0196 µM | – | – |
| CGCUACAUAGCGGCCGCCACUGUCAUGGCUACGAUAGGUCACUCGUACAUGAGGAUCACCCAUGUCAGGACCGGGCUAUCCUCGC | – | – | – | – | apparent Kd [5]: 0.0929 µM; apparent Kd [6]: 0.203 µM |
| CGUAUGGGUGUCAGGAUAUGCGGGACGCUGUUACUGCAGAAGGGACAUGAGGAUCACCCAUGUAGUUCCAGACC | 0.0184 µM | – | – | 0.0333 µM | – |
| CUAAAACAUGAGGAUCACCCAUGUGUUUAGCGCAGAGGAUAUUGGGAUUGGUUGCUCGCUCAAGAAGGCUGAUUGG | – | 0.00855 µM | 0.00702 µM | – | – |
| CUCAGCGGGCUAGGAUAUGGCCUGUGGUUUAGGCCAGAAGGAGCUCACUAAGCACAUGAGGAUCACCCAUGUCUCAAUGCCUGA | – | 0.0148 µM | 0.00884 µM | – | – |
| CUCCCAAACAAGAAGGGCGUCGAGUACGGUGAACUUGCCACAUAACAUGAGGAUCACCCAUGUACGCAGGAUAUUGGAGCGUUU | 0.138 µM | – | – | 0.234 µM | – |
| CUCCUCGUAGGAUAUCGCACCGCGUACAUGAGGAUCACCCAUGUGAUUCUAUAGAUUAAGCGAGAAGGACGACAGG | 0.376 µM | – | – | 0.269 µM | – |
| CUGUAGACAGGAUAUGUUGUGCCGUACAUGAGGAUCACCCAUGUGAGAUCUCGCUACCAUACAGAAGGGUCUAAAC | 0.0432 µM | – | – | 0.0574 µM | – |
| CUGUUUGGAGAGGAUAUGUCGGGAAGCUAAUCAACAGAAGGCUCAACAUGAGGAUCACCCAUGUCGGGUGCGUA | 0.0168 µM | – | – | 0.0491 µM | – |
